# Activity calls are given as the source filed them. The rule behind the calls is not given here.
# Target: T1, Cannabinoid receptor 1 (Homo sapiens, UniProt P21554)
# Experiment: Displacement of [3H]CP55940 from human CB1 receptor membrane fractions
# Details: not given
# In short: (§1)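 Membranes from confluent recombinant hCB1 or hCB2 cells: sonicated on ice in 20 mM Tris–HCl pH 7.4, 2 mM EDTA, 0.25 M sucrose with protease inhibitor; spun 3000 rpm 10 min, then supernatant 100,000 g 60 min at 4 °C; pellets stored at −80 °C. Radioligand [3H]-CP55940; its Kd per membrane set by Scatchard analysis.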
# T1 sequence (P21554 whole entry): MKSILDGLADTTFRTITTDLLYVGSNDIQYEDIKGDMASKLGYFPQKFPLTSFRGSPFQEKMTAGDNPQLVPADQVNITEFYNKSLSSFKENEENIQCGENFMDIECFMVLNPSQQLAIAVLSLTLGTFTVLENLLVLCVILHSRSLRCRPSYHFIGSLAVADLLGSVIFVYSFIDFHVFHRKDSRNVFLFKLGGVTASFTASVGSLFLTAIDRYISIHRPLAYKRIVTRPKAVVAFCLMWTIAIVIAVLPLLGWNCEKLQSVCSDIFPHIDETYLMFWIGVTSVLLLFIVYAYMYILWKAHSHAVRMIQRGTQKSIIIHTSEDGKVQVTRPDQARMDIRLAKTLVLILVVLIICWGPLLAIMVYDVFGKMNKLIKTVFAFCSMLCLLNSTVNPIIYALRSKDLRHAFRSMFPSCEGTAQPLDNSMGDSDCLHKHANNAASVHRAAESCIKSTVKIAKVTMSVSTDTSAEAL
row,SMILES,Ki
1,O=C(N[C@H](C(=O)O)C1CCCCC1)c1cc2c(n(CC3CCCCC3)c1=O)CCCCCC2,3060 nM
2,O=C(O)Cc1cccc(NC(=O)c2cc3c(n(CC4CCCCC4)c2=O)CCCCCC3)c1,2880 nM
3,O=C(O)Cc1cnc(NC(=O)c2cc3c(n(CC4CCCCC4)c2=O)CCCCCC3)s1,235 nM
4,O=C(O)Cc1ccc(NC(=O)c2cc3c(n(CC4CCCCC4)c2=O)CCCCCC3)cc1,3990 nM
5,O=C(O)c1ccc(NC(=O)c2cc3c(n(CC4CCCCC4)c2=O)CCCCCC3)cc1,370 nM
6,O=C(O)c1csc(NC(=O)c2cc3c(n(CC4CCCCC4)c2=O)CCCCCC3)n1,> 5000 nM
7,O=C(N[C@@H](Cc1ccccc1)C(=O)O)c1cc2c(n(CC3CCCCC3)c1=O)CCCCCC2,738 nM
8,O=C(O)c1cnc(NC(=O)c2cc3c(n(CC4CCCCC4)c2=O)CCCCCC3)s1,> 5000 nM
9,O=C(O)c1cccc(NC(=O)c2cc3c(n(CC4CCCCC4)c2=O)CCCCCC3)c1,1560 nM
10,O=C(O)c1ccccc1NC(=O)c1cc2c(n(CC3CCCCC3)c1=O)CCCCCC2,2530 nM
11,CC(C)(NC(=O)c1cc2c(n(CC3CCCCC3)c1=O)CCCCCC2)C(=O)O,1350 nM
12,O=C(N[C@@H](C(=O)O)c1ccccc1)c1cc2c(n(CC3CCCCC3)c1=O)CCCCCC2,69 nM
13,O=C(O)Cc1ccccc1NC(=O)c1cc2c(n(CC3CCCCC3)c1=O)CCCCCC2,548 nM
14,CC(C)[C@H](NC(=O)c1cc2c(n(CC3CCCCC3)c1=O)CCCCCC2)C(=O)O,1880 nM

# Target: T1, Cannabinoid receptor 1
# Experiment: Agonist activity at human CB1 receptor expressed in CHO cells assessed as inhibition of forskolin-induced cAMP levels after 20 mins
# Assay type: functional, cell-based
# Details: not given
row,SMILES,IC50
1,O=C(N[C@H](C(=O)O)c1ccccc1)c1cc2c(n(CC3CCCCC3)c1=O)CCCCCC2,> 2000 nM
2,O=C(N[C@H](C(=O)O)C1CCCCC1)c1cc2c(n(CC3CCCCC3)c1=O)CCCCCC2,> 2000 nM
3,O=C(O)Cc1cccc(NC(=O)c2cc3c(n(CC4CCCCC4)c2=O)CCCCCC3)c1,997 nM
4,O=C(O)Cc1cnc(NC(=O)c2cc3c(n(CC4CCCCC4)c2=O)CCCCCC3)s1,23 nM
5,O=C(O)Cc1ccc(NC(=O)c2cc3c(n(CC4CCCCC4)c2=O)CCCCCC3)cc1,> 2000 nM
6,O=C(O)c1ccc(NC(=O)c2cc3c(n(CC4CCCCC4)c2=O)CCCCCC3)cc1,291 nM
7,O=C(O)c1csc(NC(=O)c2cc3c(n(CC4CCCCC4)c2=O)CCCCCC3)n1,> 2000 nM
8,O=C(N[C@@H](Cc1ccccc1)C(=O)O)c1cc2c(n(CC3CCCCC3)c1=O)CCCCCC2,297 nM
9,O=C(O)c1cnc(NC(=O)c2cc3c(n(CC4CCCCC4)c2=O)CCCCCC3)s1,> 2000 nM
10,O=C(O)c1cccc(NC(=O)c2cc3c(n(CC4CCCCC4)c2=O)CCCCCC3)c1,611 nM
11,O=C(O)c1ccccc1NC(=O)c1cc2c(n(CC3CCCCC3)c1=O)CCCCCC2,657 nM
12,O=C(N[C@@H](C(=O)O)c1ccccc1)c1cc2c(n(CC3CCCCC3)c1=O)CCCCCC2,> 2000 nM

# Target: T2, Cannabinoid receptor 2 (Homo sapiens, UniProt P34972)
# T2 sequence (P34972 whole entry): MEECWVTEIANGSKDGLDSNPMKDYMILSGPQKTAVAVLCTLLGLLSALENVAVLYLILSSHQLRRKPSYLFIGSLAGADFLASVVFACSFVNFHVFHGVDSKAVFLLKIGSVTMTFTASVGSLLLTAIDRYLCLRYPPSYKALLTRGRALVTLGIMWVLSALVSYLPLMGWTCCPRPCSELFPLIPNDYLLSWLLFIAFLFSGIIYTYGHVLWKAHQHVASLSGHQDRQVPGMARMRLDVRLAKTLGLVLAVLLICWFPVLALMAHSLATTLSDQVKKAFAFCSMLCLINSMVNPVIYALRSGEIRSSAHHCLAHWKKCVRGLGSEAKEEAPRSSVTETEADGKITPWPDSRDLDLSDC
# Experiment: Displacement of [3H]CP55940 from human CB2 receptor membrane fractions
# Details: not given
# In short: as §1
row,SMILES,Ki
1,O=C(N[C@H](C(=O)O)c1ccccc1)c1cc2c(n(CC3CCCCC3)c1=O)CCCCCC2,1.2 nM
2,O=C(N[C@H](C(=O)O)C1CCCCC1)c1cc2c(n(CC3CCCCC3)c1=O)CCCCCC2,111 nM
3,O=C(O)Cc1cccc(NC(=O)c2cc3c(n(CC4CCCCC4)c2=O)CCCCCC3)c1,120 nM
4,O=C(O)Cc1cnc(NC(=O)c2cc3c(n(CC4CCCCC4)c2=O)CCCCCC3)s1,4.6 nM
5,O=C(O)Cc1ccc(NC(=O)c2cc3c(n(CC4CCCCC4)c2=O)CCCCCC3)cc1,74 nM
6,O=C(O)c1ccc(NC(=O)c2cc3c(n(CC4CCCCC4)c2=O)CCCCCC3)cc1,107 nM
7,O=C(O)c1csc(NC(=O)c2cc3c(n(CC4CCCCC4)c2=O)CCCCCC3)n1,> 5000 nM
8,O=C(N[C@@H](Cc1ccccc1)C(=O)O)c1cc2c(n(CC3CCCCC3)c1=O)CCCCCC2,33 nM
9,O=C(O)c1cnc(NC(=O)c2cc3c(n(CC4CCCCC4)c2=O)CCCCCC3)s1,885 nM
10,O=C(O)c1cccc(NC(=O)c2cc3c(n(CC4CCCCC4)c2=O)CCCCCC3)c1,614 nM
11,O=C(O)c1ccccc1NC(=O)c1cc2c(n(CC3CCCCC3)c1=O)CCCCCC2,181 nM
12,CC(C)(NC(=O)c1cc2c(n(CC3CCCCC3)c1=O)CCCCCC2)C(=O)O,349 nM
13,O=C(O)c1ccc(CNC(=O)c2cc3c(n(CC4CCCCC4)c2=O)CCCCCC3)cc1,923 nM
14,O=C(N[C@@H](C(=O)O)c1ccccc1)c1cc2c(n(CC3CCCCC3)c1=O)CCCCCC2,3 nM
15,O=C(O)Cc1ccccc1NC(=O)c1cc2c(n(CC3CCCCC3)c1=O)CCCCCC2,46 nM
16,CC(C)[C@H](NC(=O)c1cc2c(n(CC3CCCCC3)c1=O)CCCCCC2)C(=O)O,116 nM

# Target: T2, Cannabinoid receptor 2
# Experiment: Agonist activity at human CB2 receptor expressed in CHO cells assessed as inhibition of forskolin-induced cAMP levels after 20 mins
# Assay type: functional, cell-based
# Details: not given
# In short: (§2)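 hCB2-expressing CHO cells in 24-well plates, exposed to compounds 20 min at 37 °C in Hanks'/20 mM HEPES buffer with 0.1 mM IBMX, 0.2 mM Ro20-1724, 0.1% BSA; forskolin 4 µM then added for 45 min at 37 °C; cellular cAMP quantified by kit.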
row,SMILES,IC50
1,O=C(N[C@H](C(=O)O)C1CCCCC1)c1cc2c(n(CC3CCCCC3)c1=O)CCCCCC2,51 nM
2,O=C(O)Cc1cccc(NC(=O)c2cc3c(n(CC4CCCCC4)c2=O)CCCCCC3)c1,180 nM
3,O=C(O)Cc1cnc(NC(=O)c2cc3c(n(CC4CCCCC4)c2=O)CCCCCC3)s1,3.5 nM
4,O=C(O)Cc1ccc(NC(=O)c2cc3c(n(CC4CCCCC4)c2=O)CCCCCC3)cc1,96 nM
5,O=C(O)c1ccc(NC(=O)c2cc3c(n(CC4CCCCC4)c2=O)CCCCCC3)cc1,38 nM
6,O=C(N[C@@H](Cc1ccccc1)C(=O)O)c1cc2c(n(CC3CCCCC3)c1=O)CCCCCC2,126 nM
7,O=C(O)c1cnc(NC(=O)c2cc3c(n(CC4CCCCC4)c2=O)CCCCCC3)s1,800 nM
8,O=C(O)c1cccc(NC(=O)c2cc3c(n(CC4CCCCC4)c2=O)CCCCCC3)c1,268 nM
9,O=C(O)c1ccccc1NC(=O)c1cc2c(n(CC3CCCCC3)c1=O)CCCCCC2,167 nM
10,O=C(N[C@@H](C(=O)O)c1ccccc1)c1cc2c(n(CC3CCCCC3)c1=O)CCCCCC2,4.4 nM

# Species on record: Mus musculus
# Experiment: Antipruritic activity against Crj:CD-1 ICR mouse assessed as inhibition of Compound 48/80-induced scratching behaviour at 1 % compound painted on shaven back 15 mins before challenge measured for 30 mins relative to control
# Assay type: functional
# Details: not given
row,SMILES,inhibition (INH)
1,O=C(O)Cc1csc(NC(=O)c2cc3c(n(CC4CCCCC4)c2=O)CCCCCC3)n1,109%

# System: Mus musculus
# Experiment: Toxicity in mouse assessed as catalepsy at 0.1 to 1 mg/kg, iv measured at 15 mins post compound administration
# Assay type: organism-based
# Parameters: dose 0.1-1 mg/kg, route intravenous
# Details: in vivo, 0.25 h
# In short: (§3)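 ICR mice, n = 3 per dose, given compound iv in tail vein at 0.1 and 1.0 mg/kg, dissolved in MDAA and PEG solution. Behaviour observed 15 min post-dose and scored: 5 tonic convulsion, 4 catalepsy, 3 prone position/sedation, 2 crawling, 1 decreased locomotion, 0 normal.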
row,SMILES,Activity
1,O=C(O)Cc1csc(NC(=O)c2cc3c(n(CC4CCCCC4)c2=O)CCCCCC3)n1,Non-toxic
2,O=C(O)CCc1csc(NC(=O)c2cc3c(n(CC4CCCCC4)c2=O)CCCCCC3)n1,Non-toxic

# System: Mus musculus
# Experiment: Toxicity in mouse assessed as sedation at 0.1 to 1 mg/kg, iv measured at 15 mins post compound administration
# Assay type: organism-based
# Parameters: dose 0.1-1 mg/kg, route intravenous
# Details: in vivo, 0.25 h
# In short: as §3
row,SMILES,Activity
1,O=C(O)Cc1csc(NC(=O)c2cc3c(n(CC4CCCCC4)c2=O)CCCCCC3)n1,Non-toxic
2,O=C(O)CCc1csc(NC(=O)c2cc3c(n(CC4CCCCC4)c2=O)CCCCCC3)n1,Non-toxic

# Target: T1, Cannabinoid receptor 1
# Experiment: Partial agonist activity at human CB1 receptor expressed in CHO cells assessed as inhibition of forskolin-induced cAMP levels after 20 mins
# Assay type: functional, cell-based
# Details: not given
row,SMILES,Activity
1,O=C(N[C@H](C(=O)O)c1ccccc1)c1cc2c(n(CC3CCCCC3)c1=O)CCCCCC2,Active
2,O=C(O)Cc1cnc(NC(=O)c2cc3c(n(CC4CCCCC4)c2=O)CCCCCC3)s1,Active
3,O=C(N[C@@H](C(=O)O)c1ccccc1)c1cc2c(n(CC3CCCCC3)c1=O)CCCCCC2,Active

# Target: T2, Cannabinoid receptor 2
# Experiment: Partial agonist activity at human CB2 receptor expressed in CHO cells assessed as inhibition of forskolin-induced cAMP levels after 20 mins
# Assay type: functional, cell-based
# Details: not given
# In short: as §2
row,SMILES,Activity
1,O=C(N[C@H](C(=O)O)c1ccccc1)c1cc2c(n(CC3CCCCC3)c1=O)CCCCCC2,Active
2,O=C(O)Cc1cnc(NC(=O)c2cc3c(n(CC4CCCCC4)c2=O)CCCCCC3)s1,Active
3,O=C(N[C@@H](C(=O)O)c1ccccc1)c1cc2c(n(CC3CCCCC3)c1=O)CCCCCC2,Active
